Structures are written as SMILES. Calls of active or inactive are those of the source. No cut-off for these calls is given here. Bounds are passed on as bounds.

The target of assay [1] is Muscarinic acetylcholine receptor. The assay is described as follows: Displacement of [3H]QNB from rat cortex muscarinic receptor. An outline of the steps: (§1)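 Rat brain tissue by target: striatum for D1, D2 and DAT; olfactory tubercle for D3; cortex for muscarinic, 5-HT3, 5-HT2A, α1, α2, H1, NMDA and SERT; guinea pig cortex for 5-HT4. Inhibitors at seven to nine concentrations. After incubation, samples were filtered on glass fibre filters, washed three times with ice-cold buffer and counted by liquid scintillation. Ki values were derived by curve fitting.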
In general terms: Loss of bound radioactivity is the signal in a displacement assay; it reports binding, not function.

Assay [2] addresses Sodium-dependent dopamine transporter (Rattus norvegicus, UniProt P23977). The assay is described as follows: Displacement of [3H]WIN-35428 from rat striatum DAT. An outline of the steps: as §1
Assay [3] deals with T1, Adrenergic receptor alpha-1 (Rattus norvegicus, UniProt P15823+P23944+P43140).
T1 sequence (P15823 whole entry): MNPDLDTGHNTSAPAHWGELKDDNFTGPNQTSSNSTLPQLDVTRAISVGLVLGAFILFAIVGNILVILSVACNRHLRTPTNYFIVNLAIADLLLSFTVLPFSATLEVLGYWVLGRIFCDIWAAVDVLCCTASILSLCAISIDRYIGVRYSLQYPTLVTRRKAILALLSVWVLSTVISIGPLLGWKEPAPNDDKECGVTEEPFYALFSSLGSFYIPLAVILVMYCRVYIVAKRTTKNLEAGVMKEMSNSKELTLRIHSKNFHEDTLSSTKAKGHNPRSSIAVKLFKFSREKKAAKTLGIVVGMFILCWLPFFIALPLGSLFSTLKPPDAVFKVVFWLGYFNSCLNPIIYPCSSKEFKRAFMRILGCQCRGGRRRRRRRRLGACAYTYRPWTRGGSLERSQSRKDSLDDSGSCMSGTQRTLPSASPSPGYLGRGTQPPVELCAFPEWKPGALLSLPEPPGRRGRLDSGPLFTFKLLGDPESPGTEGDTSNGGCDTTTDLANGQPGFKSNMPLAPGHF
T1 sequence (P23944 whole entry): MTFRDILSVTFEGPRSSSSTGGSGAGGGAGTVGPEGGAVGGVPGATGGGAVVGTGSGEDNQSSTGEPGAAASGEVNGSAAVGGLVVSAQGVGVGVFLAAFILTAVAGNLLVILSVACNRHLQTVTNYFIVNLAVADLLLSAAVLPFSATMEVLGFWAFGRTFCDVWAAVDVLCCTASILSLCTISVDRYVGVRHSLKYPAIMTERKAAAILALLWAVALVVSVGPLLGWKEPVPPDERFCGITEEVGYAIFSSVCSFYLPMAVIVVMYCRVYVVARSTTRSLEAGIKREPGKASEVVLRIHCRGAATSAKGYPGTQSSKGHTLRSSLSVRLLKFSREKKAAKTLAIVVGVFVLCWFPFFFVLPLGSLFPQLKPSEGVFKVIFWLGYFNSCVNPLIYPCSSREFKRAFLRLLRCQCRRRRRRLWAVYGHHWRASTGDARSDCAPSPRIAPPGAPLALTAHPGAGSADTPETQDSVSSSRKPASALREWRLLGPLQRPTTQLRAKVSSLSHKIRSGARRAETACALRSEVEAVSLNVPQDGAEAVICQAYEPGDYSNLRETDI
T1 sequence (P43140 whole entry): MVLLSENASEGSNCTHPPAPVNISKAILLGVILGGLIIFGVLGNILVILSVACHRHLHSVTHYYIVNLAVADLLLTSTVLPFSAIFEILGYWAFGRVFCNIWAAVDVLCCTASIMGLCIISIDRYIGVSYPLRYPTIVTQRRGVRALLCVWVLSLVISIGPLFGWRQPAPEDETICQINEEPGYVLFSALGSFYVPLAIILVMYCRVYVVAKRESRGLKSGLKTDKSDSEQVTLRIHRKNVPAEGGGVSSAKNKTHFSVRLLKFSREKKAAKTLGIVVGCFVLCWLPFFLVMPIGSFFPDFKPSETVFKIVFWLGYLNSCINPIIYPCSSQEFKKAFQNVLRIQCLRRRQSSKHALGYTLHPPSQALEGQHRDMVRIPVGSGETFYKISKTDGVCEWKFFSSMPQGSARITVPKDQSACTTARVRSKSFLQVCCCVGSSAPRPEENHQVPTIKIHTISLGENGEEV
In words: Displacement of [3H]prazosin from rat cortex adrenergic alpha-1 receptor. An outline of the steps:
as §1

For assay [4], the target named is Sodium-dependent serotonin transporter (Rattus norvegicus, UniProt P31652). In words: Displacement of [3H]citalopram from rat cortex SERT. The method, boiled down: as §1
Sequence of Sodium-dependent serotonin transporter (P31652 whole entry): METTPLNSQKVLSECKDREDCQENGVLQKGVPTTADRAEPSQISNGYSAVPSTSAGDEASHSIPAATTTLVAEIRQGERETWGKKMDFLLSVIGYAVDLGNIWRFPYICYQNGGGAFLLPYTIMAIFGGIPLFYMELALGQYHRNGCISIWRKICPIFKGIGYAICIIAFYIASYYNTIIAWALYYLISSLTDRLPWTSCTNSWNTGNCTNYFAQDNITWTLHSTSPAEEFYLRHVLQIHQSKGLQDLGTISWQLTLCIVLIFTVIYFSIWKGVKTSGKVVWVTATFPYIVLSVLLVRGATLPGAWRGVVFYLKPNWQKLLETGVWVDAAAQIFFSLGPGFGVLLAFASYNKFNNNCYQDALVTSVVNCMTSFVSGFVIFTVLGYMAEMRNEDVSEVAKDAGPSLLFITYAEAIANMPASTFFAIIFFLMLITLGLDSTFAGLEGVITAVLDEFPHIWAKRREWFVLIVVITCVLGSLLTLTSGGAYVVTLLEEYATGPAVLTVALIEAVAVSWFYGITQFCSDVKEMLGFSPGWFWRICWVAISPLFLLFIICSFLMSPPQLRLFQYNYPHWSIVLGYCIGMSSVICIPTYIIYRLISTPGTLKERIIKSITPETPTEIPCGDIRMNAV
The target in assay [5] is D(2) dopamine receptor (Rattus norvegicus, UniProt P61169). The assay is described as follows: Displacement of [3H]spiperone from rat striatum dopamine D2 receptor. The method, boiled down:
as §1

The species entered for assay [6] is Rattus norvegicus. In words: Increase in TG-2 expression in albino Wistar rat primary astroglial cells at 25 uM after 24 hrs. The assay is classed as functional. The method, boiled down: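 Primary Wistar rat astrocytes at 14 DIV were exposed to ligand 25 µM for 24 h. Densitometric percentage of TG-2 versus untreated control; HUVEC extract as positive control. Mean ± SD of four experiments.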

Assay [7] concerns the target Histamine H1 receptor (Rattus norvegicus, UniProt P31390). In words: Displacement of [3H]pyrilamine from rat cortex histamine H1 receptor. An outline of the steps: as §1
Assay [8] can be described thus: Displacement of [3H]MK-801 from rat cortex NMDA channel. An outline of the steps:
as §1

The target of assay [9] is T2, 5-hydroxytryptamine receptor 3A (Rattus norvegicus, UniProt P35563).
T2 sequence (P35563 whole entry): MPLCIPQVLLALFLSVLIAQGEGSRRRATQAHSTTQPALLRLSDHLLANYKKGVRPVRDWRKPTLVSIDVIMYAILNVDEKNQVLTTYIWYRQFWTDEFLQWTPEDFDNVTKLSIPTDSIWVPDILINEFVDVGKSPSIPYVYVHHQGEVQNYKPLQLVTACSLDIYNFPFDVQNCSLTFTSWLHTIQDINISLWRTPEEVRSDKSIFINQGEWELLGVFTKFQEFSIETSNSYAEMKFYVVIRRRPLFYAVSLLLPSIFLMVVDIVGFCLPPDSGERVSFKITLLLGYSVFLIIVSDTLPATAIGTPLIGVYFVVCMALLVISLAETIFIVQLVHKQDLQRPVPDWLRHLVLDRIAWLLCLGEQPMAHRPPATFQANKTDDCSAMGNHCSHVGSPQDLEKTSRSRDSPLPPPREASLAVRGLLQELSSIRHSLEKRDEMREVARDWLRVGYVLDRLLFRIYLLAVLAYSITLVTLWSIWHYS
In words: Displacement of [3H]LY278584 from rat cortex 5HT3 receptor. An outline of the steps:
as §1

For assay [10], the target named is Glutamate NMDA receptor. The assay is described as follows: Displacement of [3H]CGP-39653 from rat cortex NMDA receptor. An outline of the steps: as §1
Assay [11] has as its target 5-hydroxytryptamine receptor 6 (Rattus norvegicus, UniProt P31388). The assay is described as follows: Displacement of [3H]5HT from rat cloned 5HT6 receptor expressed in HEK293 cells. The assay is classed as cell-based. The method, boiled down: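 Membranes from HEK-293 cells expressing cloned rat 5-HT6 receptor. Inhibitors at seven to nine concentrations. After incubation, samples were filtered on glass fibre filters, washed three times with ice-cold buffer and counted by liquid scintillation. Ki values were derived by curve fitting.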

The target of assay [12] is D(1A) dopamine receptor (Rattus norvegicus, UniProt P18901). In words: Displacement of [3H]SCH-23390 from rat striatum dopamine D1 receptor. The method, boiled down:
as §1

For assay [13], the target named is 5-hydroxytryptamine receptor 2A (Rattus norvegicus, UniProt P14842). The assay is described as follows: Displacement of [3H]ketanserin from rat cortex 5HT2A receptor. An outline of the steps:
as §1

Assay [14] can be described thus: Displacement of [3H]DTG rom guinea pig brain sigma 2 receptor. Also noted: species or system Cavia porcellus.

Sequence of 5-hydroxytryptamine receptor 6 (P31388 whole entry): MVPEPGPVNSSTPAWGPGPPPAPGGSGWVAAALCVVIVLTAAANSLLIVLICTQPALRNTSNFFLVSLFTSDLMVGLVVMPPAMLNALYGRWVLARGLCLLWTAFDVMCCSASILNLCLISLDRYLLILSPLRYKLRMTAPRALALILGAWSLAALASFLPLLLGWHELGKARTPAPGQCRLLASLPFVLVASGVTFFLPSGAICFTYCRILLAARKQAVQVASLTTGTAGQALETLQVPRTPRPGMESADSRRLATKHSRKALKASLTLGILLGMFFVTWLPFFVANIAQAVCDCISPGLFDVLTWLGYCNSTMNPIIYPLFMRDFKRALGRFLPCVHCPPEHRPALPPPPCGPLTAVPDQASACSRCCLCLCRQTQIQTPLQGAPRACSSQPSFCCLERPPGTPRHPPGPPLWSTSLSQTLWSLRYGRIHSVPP
Sequence of D(1A) dopamine receptor (P18901 whole entry): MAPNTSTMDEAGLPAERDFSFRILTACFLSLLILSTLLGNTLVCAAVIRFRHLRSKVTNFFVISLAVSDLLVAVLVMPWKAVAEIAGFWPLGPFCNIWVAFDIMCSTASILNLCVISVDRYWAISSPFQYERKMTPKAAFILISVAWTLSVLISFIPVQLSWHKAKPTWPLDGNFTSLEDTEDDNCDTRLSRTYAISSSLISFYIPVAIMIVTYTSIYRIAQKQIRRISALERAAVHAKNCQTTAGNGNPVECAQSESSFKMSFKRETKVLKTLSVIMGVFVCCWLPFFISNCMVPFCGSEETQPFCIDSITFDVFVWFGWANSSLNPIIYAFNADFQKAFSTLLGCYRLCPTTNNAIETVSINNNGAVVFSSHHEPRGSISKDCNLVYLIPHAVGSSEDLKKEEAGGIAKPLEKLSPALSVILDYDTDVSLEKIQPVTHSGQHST
Sequence of 5-hydroxytryptamine receptor 2A (P14842 whole entry): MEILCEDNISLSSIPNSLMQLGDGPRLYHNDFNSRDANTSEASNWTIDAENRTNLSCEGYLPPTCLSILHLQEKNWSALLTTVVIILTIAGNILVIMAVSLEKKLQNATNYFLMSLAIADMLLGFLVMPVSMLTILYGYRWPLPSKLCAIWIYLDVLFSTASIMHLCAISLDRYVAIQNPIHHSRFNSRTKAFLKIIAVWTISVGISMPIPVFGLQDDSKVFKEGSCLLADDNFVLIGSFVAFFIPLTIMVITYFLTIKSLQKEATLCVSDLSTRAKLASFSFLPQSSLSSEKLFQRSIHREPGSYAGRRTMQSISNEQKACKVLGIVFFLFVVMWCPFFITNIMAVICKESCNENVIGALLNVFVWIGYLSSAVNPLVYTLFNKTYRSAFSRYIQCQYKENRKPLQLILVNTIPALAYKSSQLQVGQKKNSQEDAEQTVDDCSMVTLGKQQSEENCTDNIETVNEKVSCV
Sequence of D(2) dopamine receptor (P61169 whole entry): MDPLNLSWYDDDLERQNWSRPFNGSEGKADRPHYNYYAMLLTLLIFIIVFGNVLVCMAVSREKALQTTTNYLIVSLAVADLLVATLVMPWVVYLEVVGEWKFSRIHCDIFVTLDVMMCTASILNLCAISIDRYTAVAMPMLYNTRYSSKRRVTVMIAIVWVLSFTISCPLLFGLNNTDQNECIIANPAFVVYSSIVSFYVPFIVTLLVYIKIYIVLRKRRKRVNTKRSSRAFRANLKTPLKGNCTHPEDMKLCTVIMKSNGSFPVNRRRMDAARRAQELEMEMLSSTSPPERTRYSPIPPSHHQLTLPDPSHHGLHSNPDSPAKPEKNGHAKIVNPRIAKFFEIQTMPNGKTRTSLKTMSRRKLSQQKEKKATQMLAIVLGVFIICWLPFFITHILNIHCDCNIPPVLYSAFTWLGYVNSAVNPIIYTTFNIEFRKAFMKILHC
Sequence of Sodium-dependent dopamine transporter (P23977 whole entry): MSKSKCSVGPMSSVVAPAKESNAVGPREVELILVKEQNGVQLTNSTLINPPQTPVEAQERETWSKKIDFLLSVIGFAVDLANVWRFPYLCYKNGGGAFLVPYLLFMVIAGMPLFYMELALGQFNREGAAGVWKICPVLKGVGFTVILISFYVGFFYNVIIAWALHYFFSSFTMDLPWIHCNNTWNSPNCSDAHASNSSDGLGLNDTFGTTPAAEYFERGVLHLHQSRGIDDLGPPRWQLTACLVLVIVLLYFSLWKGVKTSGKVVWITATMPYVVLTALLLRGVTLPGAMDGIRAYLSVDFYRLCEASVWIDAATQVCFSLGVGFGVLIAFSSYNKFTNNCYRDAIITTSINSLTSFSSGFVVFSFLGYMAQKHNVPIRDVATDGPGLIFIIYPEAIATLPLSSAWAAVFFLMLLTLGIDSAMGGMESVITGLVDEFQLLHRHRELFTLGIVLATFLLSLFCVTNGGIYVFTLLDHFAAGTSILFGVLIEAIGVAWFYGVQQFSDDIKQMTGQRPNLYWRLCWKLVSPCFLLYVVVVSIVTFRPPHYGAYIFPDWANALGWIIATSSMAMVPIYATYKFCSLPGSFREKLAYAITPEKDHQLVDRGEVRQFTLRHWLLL
Sequence of Histamine H1 receptor (P31390 whole entry): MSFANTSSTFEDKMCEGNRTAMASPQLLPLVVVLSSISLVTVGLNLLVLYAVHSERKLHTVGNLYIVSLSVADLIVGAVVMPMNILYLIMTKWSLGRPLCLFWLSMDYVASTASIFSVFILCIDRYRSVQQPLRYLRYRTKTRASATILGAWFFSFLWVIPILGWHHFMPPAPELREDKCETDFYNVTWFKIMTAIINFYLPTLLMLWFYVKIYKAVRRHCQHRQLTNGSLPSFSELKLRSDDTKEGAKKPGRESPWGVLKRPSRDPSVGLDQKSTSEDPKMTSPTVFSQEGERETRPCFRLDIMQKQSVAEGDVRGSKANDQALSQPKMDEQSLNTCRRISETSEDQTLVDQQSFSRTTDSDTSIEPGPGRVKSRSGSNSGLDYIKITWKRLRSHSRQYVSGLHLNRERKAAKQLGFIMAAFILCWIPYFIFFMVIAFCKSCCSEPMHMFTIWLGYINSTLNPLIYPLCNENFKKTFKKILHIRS

Consider `COC(=O)C1(c2ccc(C)cc2)CC1CN1CCC(O)(c2ccccc2)CC1` (centres undefined), for which the Ki in assay [1] was over 10 µM; in assay [2], over 10 µM; in assay [3], 605 nM; in assay [4], over 10 µM; in assay [5], 1280 nM; in assay [7], 1420 nM. In addition, the Ki was over 10 µM in assay [8]; over 10 µM in assay [9]; over 10 µM in assay [10]; over 10 µM in assay [11]; over 10 µM in assay [12]; 3.15 µM in assay [13]. Further, the affinity in assay [14], expressed as Ki, was 50.8 nM. In addition, the outcome in assay [6] was Active.

One may read the Ki as a dissociation constant, usually derived from enzyme kinetics or from competition with a known ligand. High values mean weaker binding, low ones tighter binding.
